PKA-R1A act: activators of PKA-R1A holoenzyme, primary screen, biochemical, fluorescence polarization, Cy5-IP20, bovine R1A, mouse PKAc; cAMP-dependent protein kinase type I-alpha regulatory subunit (Bos taurus) + …; PKA-R1A dissociation; scaled: DMSO 0%, 113 µM cGMP 100%; activation, % at 11.4 µM; 0.083% of 340,000 active;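 active = percent activation above the mean of all tested compounds plus 3 SD, cut at about 19% in these data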;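 note: higher means more PKAc released from R1A so a rise in polarization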
PKA-R2B activ: activators of PKA-R2B holoenzyme, primary screen, biochemical, fluorescence polarization, Cy5-IP20, human; AID 504700, 2011; cAMP-dependent protein kinase catalytic subunit beta (Homo sapiens) + cAMP-dependent …; activation, % at 11.4 µM; PKA-R2B holoenzyme dissociation; R2B truncated from residue 108, S112A mutant; 0% DMSO only, 100% 113 µM cGMP; 0.079% of 340,000 active;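 active = activation above a cutoff set at the mean over all compounds plus 3 SD, cut at about 18% in these data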;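 note: higher means more holoenzyme dissociation and a rise in polarization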
Neddylation inh: inhibitors of cullin neddylation, primary screen, biochemical, TR-FRET, uHTS, NAE and Ubc12. 0.58% of 360,000 active. inhibition, % at 25 µM. NEDD8-conjugating enzyme Ubc12 (Homo sapiens) + NEDD8-activating enzyme E1 regulatory …; in the data active = inhibition above about 36%
Target sequence (P61081 whole entry, looked up): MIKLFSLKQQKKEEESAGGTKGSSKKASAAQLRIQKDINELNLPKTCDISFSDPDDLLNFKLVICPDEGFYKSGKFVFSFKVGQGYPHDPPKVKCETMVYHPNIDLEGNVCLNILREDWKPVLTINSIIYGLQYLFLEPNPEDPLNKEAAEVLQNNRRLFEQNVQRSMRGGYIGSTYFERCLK
Target sequence (Q13564 whole entry, looked up): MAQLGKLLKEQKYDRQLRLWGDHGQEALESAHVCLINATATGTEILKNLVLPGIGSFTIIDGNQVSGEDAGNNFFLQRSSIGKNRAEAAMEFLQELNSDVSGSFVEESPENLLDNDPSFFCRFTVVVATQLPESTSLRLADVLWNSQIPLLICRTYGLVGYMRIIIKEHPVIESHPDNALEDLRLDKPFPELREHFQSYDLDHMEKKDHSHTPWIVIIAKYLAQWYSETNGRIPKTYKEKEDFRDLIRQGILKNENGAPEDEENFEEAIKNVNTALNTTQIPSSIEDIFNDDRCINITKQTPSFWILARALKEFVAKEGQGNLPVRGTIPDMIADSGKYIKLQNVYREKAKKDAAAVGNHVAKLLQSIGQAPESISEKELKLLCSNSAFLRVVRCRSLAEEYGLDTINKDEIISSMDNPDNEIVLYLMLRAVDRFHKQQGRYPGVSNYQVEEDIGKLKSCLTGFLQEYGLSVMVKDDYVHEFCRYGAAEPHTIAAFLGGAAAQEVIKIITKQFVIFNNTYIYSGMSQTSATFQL
Tn6 DDE FP: inhibitors of Tn6 peptide binding to fibrin DD(E), primary screen, biochemical, fluorescence polarization, human fibrin, Tn6 probe. 0.21% of 370,000 active. Fibrinogen beta chain (Homo sapiens), P02675. AID 720509, 2013. inhibition, % at 8.3 µM. Fibrin DD(E) TRITC-Tn6 fluorescence polarization displacement;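 active = inhibition above a per-campaign cutoff: mean of compounds within control limits plus 3 SD, cut at about 15% in these data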;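 note: 0% = median of all compound wells on the plate and 100% = blocking peptide control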
DDE Tn7 FP inh: inhibitors of Tn7 peptide binding to fibrin DD(E), primary screen, biochemical, fluorescence polarization, human fibrin, Tn7 probe; AID 720508, 2013; 0.13% of 370,000 active; FP displacement of FITC-Tn7 peptide from fibrin DD(E); 0% = median of compound wells per plate; inhibition, % at 8.3 µM;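 active = inhibition above the mean of compounds falling within the control limits plus 3 SD of them, cut at about 14% in these data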;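 note: 0% = plate median of compound wells and 100% = 10 µM Aha-Tn7 peptide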
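system = human fibrin DD(E) protein | quantity = DD(E) 2 µM final | medium = Tris/NaCl/CaCl2 buffer, pH 7.8 | also added = labelled Tn7 tracer, 0.1 µM | compound dosing = single point at 8.3 µM | timing = compound with protein 10 min, then 3 h after probe, room temperature | signal = FP measurement | benchmarks = Aha-Tn7 high control | repeats = one replicate per compound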
Neddyl inh conf: blockade of NEDD8 conjugation to cullin – biochemical, TR-FRET, single concentration, confirmation; shares compounds with Neddylation inh; TR-FRET cullin neddylation biochemical assay; calls only at 25 µM; 13% of 1,800 active; AID 652217, 2013; in the data active = inhibition above about 40%;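 note: neddylation substrate is the cullin 1 ring ligase complex with SKP2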
* = called active by the depositor; i = inactive; nt = not tested or not shown; + = active, no number. The list is not random: actives were taken first. Their share in the collection is about 1%.

SMILES | PKA-R1A act | PKA-R2B activ | Neddylation inh | Tn6 DDE FP | DDE Tn7 FP inh | Neddyl inh conf
CN(CCO)c1nc(N)c(C#N)c(CC#N)c1C#N | 3 | -1 | 8 | -6 | 0 | nt
CCC(C)NC(=O)c1cc2c(=O)n3ccccc3nc2s1 (stereo unspecified) | -3 | 7 | nt | 1 | -6 | nt
C#CCNC(=O)C[C@H]1C[C@@]2(C(=O)OC)C(=C[C@H](C(C)(C)C)O[C@@H]2C)N(CCC2=CCCCC2)C1=O | nt | nt | nt | 1 | -3 | nt
COP(=O)(O)CCOCCC(CC(C)C)NC(=O)OCc1ccccc1 (stereo unspecified) | nt | nt | nt | -3 | -2 | nt
Cc1nn(C)c(C)c1CN(C)C(=O)c1cc2nc(-c3ccco3)cc(C(F)(F)F)n2n1 | -7 | -19 | 42* | -4 | -12 | i
Cc1nnc(SCc2cc(=O)oc3cc(O)ccc23)n1Cc1ccccc1 | 2 | -16 | 54* | -4 | -4 | i
O=C(OCc1cc(=O)n2ccsc2n1)c1ccccc1NCCO | -2 | -1 | 39* | 7 | 4 | nt
Cn1c(=O)c2nc(NCc3ccccc3)cnc2n(C)c1=O | -3 | 3 | 64* | 0 | -6 | +
COc1ccc(C2NC3=C(CCC3)C3(C#N)C(OC)(OC)N=C(N)C23C#N)cc1 (stereo unspecified) | -8 | -1 | 39* | nt | nt | i
Cc1occc1C(=O)NCCCCNC(=O)c1ccoc1C | 4 | -5 | 3 | 1 | 6 | nt
COc1ccccc1-c1ccc2c(c1)C(C)(Cc1ccc(Cl)cc1)C(=O)N2 (stereo unspecified) | nt | nt | 0 | 4 | -2 | nt
COc1ccc(-c2nnc(SCC(=O)NN=C/C=C\c3ccco3)n2-c2ccc(OC)cc2)cc1 | nt | nt | nt | -4 | -3 | nt
Cc1cc(C)cc(N(C(=O)c2snc(C(N)=O)c2N)C(C(=O)NCC2CCCO2)c2cccs2)c1 (stereo unspecified) | nt | nt | 43* | -1 | -5 | i
COc1ccc2cc3cc(C(=O)NCCc4ccc(OC)c(OC)c4)oc3nc2c1 | -7 | 2 | 53* | -3 | 3 | +
Cc1cc2nc(C)c(=O)n(C)c2cc1C | 0 | 7 | 47* | -6 | 2 | i
Oc1cc(O)cc(-c2cc3ccc(O)cc3o2)c1 | 3 | 13 | nt | -2 | -1 | nt
Cc1sc2nc(COC(=O)CNC(=O)c3cc(F)ccc3F)[nH]c(=O)c2c1C | nt | nt | nt | -2 | -8 | nt
CC1(C)OC(=O)C2=C(CC(CCc3ccccc3)OC2c2ccc(F)cc2)O1 (stereo unspecified) | nt | nt | nt | -2 | 8 | nt
Cc1cc(C)c(C#N)c(N2CCOCC2)n1 | -5 | 7 | 46* | 5 | 3 | +
N#Cc1ncc(-c2ccc3c(c2)OCCOCCOCCOCCOCCO3)nc1C#N | 7 | -3 | 16 | 4 | -5 | nt
COC(=O)c1sc(-c2ccc(C(C)(C)C)cc2)cc1NC(=O)c1ccccc1C(=O)O | -11 | 6 | 70* | 5 | 12 | nt
COc1ccc(CNS(=O)(=O)CC2NCc3cc(OC)ccc32)cc1 (stereo unspecified) | nt | nt | nt | 2 | -1 | nt
COc1ccc(/C=C/C(=O)NC(=S)NNC(=O)c2cc(OC)c(OC)c(OC)c2)cc1 | -11 | -8 | 48* | 0 | 2 | i
CCC(C)NC(=O)c1c(N)n(/N=C/c2ccccn2)c2nc3ccccc3nc12 (stereo unspecified) | 1 | -8 | 46* | 5 | -6 | i
C=CCO[C@H]1CN(C(=O)OC)[C@@H]2C[C@H]1Oc1ccccc12 | nt | nt | nt | -1 | -3 | nt
SMILES | PKA-R1A act | PKA-R2B activ | Neddylation inh | Tn6 DDE FP | DDE Tn7 FP inh | Neddyl inh conf
O=C(OCc1cn(Cc2ccc(F)c(F)c2)nn1)N1CCCC1 | nt | nt | nt | 4 | 1 | nt
O=C1c2ccccc2/C(=C\c2ccc3[nH]ccc3c2)N1c1ccccc1 | 2 | 2 | nt | -10 | -7 | nt
COCc1cc(N2CCN(C(=O)OC(C)(C)C)C[C@H]2C)ccc1N1CCN(Cc2ccccc2)[C@H](C)C1 | nt | nt | nt | 2 | -2 | nt
COCCn1c(=N)c(S(=O)(=O)c2ccc(F)cc2)cc2c(=O)n3ccccc3nc21 | -5 | 6 | 55* | 0 | 0 | i
COc1ccc(Nc2oc(COc3ccccc3OC)nc2C#N)cc1 | -18 | -4 | 42* | -36 | -16 | i
O=C(NCC1CCCO1)c1ccc2c3n(nc2c1)-c1ccccc1CO3 (stereo unspecified) | -9 | -1 | 42* | -7 | 5 | i
COc1ccc2[nH]c(=O)c(CN(Cc3nnnn3Cc3ccc(F)cc3)CC3CCCO3)cc2c1 (stereo unspecified) | -6 | -2 | 46* | -5 | 2 | i
CCOc1ccc(C(=O)CC(C(=O)O)N2CCCCC2)cc1 (stereo unspecified) | -5 | 19* | -22 | nt | nt | nt
Cc1ccc(S(=O)(=O)NCc2ccncc2)cc1 | -11 | 2 | 0 | 1 | -3 | nt
CCOC(=O)c1cc2c(nc1N)CCCC2 | -13 | 0 | nt | 14 | 10 | nt
Cc1nnc(-n2cccc2)s1 | nt | nt | nt | 8 | 0 | nt
O=C(N/N=C/c1nn(-c2ccccc2)cc1-c1ccccc1)c1ccncc1 | -1 | 12 | 39* | -5 | -11 | i
CC(C)(C)c1ccc(S(=O)(=O)N2CCC(C(=O)NCC3COCCO3)CC2)cc1 (stereo unspecified) | nt | nt | nt | -2 | -2 | nt
O=C(CSc1cccc2cccnc12)N/N=C/c1ccc(F)cc1 | -12 | -14 | nt | 3 | -1 | nt
CCOC(=O)[C@@]12CCCC=C1N(CCc1ccc(Cl)cc1)C(=O)[C@H]2CC(=O)N1CCOCC1 | nt | nt | nt | -3 | 7 | nt

Bioassay records deposited in PubChem by several laboratories.
